Compound activity (PubChem)
KCNQ1 inh: human KCNQ1 channel inhibition. P51787. CHO-K1 KCNQ1, FluxOR thallium flux fluorescence; hits give high values. B-score at 10 µM. actives 1.3% (n = 310,000);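 active = compounds whose thallium flux B-score, printed positive for inhibition, exceeds three library SD while starting fluorescence stays within three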;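 note: channel opened by potassium depolarization with thallium stimulus after 20 min compound exposure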
KCNK9 inh: human KCNK9 channel inhibition; B-score at 10 µM; HEK293 KCNK9, FluxOR thallium flux fluorescence; hits give low values; Q9NPC2; actives 1.2% (n = 310,000);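 active = ratio B-score over 3 SD below the library mean, with starting fluorescence within 5 SD of its mean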;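 note: negative B-score means less thallium flux so channel inhibition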
Target sequence (Q9NPC2 whole entry, looked up): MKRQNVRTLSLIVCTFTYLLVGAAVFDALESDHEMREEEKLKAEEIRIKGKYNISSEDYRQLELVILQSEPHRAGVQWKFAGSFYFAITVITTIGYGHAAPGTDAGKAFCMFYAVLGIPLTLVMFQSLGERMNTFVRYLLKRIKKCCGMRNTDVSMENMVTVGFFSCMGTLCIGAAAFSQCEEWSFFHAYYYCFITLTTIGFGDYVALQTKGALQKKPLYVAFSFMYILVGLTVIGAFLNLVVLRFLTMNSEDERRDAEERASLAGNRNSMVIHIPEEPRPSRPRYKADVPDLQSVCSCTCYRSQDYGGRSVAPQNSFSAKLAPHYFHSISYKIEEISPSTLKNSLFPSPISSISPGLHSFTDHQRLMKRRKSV
KCNK3 inh: human KCNK3 channel inhibition, primary screen | O14649 | CHO-KCNK3 thallium flux, FluxOR fluorescence; hits give low values | B-score at 10 µM | actives 0.84% (n = 340,000) | AID 602410;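 active = B-score under library mean minus 4 SD, starting fluorescence ratio at most library mean plus 5 SD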;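 note: more negative B-score means stronger inhibition of thallium flux through KCNK3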
KCNQ1 pot: potentiators or activators of human KCNQ1 potassium channel; actives 0.35% (n = 310,000); CHO-K1 KCNQ1, thallium flux FluxOR fluorescence; hits give high values; B-score at 10 µM;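 active = fluorescence ratio B-score, a plate-corrected score, at least three library SD, with initial intensity B-score within 5 SD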
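assay system = CHO-K1 cells stably expressing KCNQ1 | medium = assay buffer, equal DMSO in all wells | timing = 37 °C overnight plating, 90-min dark dye load, 20-min compound pretreatment | measured by = kinetic FluxOR thallium fluorescence, 10-s 1-Hz baseline, 110-s post-stimulus read | measure = fluorescence change relative to baseline, converted to B score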
hERG protect: hERG (human) protection from proarrhythmic block; Q12809; CHO-hERG, FluxOR thallium flux, dofetilide IC70 present; activation (rescue from dofetilide block), less the hit threshold, % at 10 µM; actives 0.51% (n = 310,000); AID 1511;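 active = activation above the mean of controls blocked by dofetilide plus 5 SD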;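 note: thallium influx through hERG after potassium depolarization seen as dye fluorescence rise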
Kir21 block: blocks the mouse Kir2.1 inward-rectifier potassium channel; P35561; HEK293-Kir2.1, FluxOR thallium flux fluorescence; hits give low values; B-score at 10 µM; actives 0.85% (n = 310,000); AID 1672;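 active = fluorescence ratio B-score at or below minus 3 SD of library scores, with starting-brightness B-score within 2 SD, cut at about -4.2 in these data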;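 note: channel flux triggered by added potassium and thallium sulfate stimulus; B-score of peak minus minimum fluorescence over baseline after thallium stimulus; more negative B-score means stronger Kir2.1 block with less thallium influx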
KCNQ1 inh valid: reconfirmed blocker of the human KCNQ1 potassium channel. shares compounds with KCNQ1 inh. KCNQ1 cell line, FluxOR thallium flux fluorescence. inhibition, % at 10 µM. actives 93% (n = 1,600);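 active = primary screen active, with duplicate mean exceeding buffer control mean plus 3 SD of buffer wells, cut at about 28% in these data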;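 note: 0% = buffer control ratio and 100% = XE991 inhibitor control ratio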
CHO Tl flux: KCNQ1 inhibitor counter-screen hit in parental CHO cells. shares compounds with KCNQ1 inh. parental CHO-K1, FluxOR thallium flux fluorescence ratio; hits give low values; zero means no signal rise above baseline. fluorescence ratio (Tl flux) at 10 µM. actives 21% (n = 1,600);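 active = mean of duplicate thallium-flux fluorescence ratios in parental host cells more than 5 SD below the buffer control mean, cut at about 0.38 in these data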;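 note: ratio is peak minus minimum fluorescence divided by baseline fluorescence; actives read low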
KCNQ1 APC inh: blocks human KCNQ1 current in automated patch clamp | KCNQ1-CHO cells | shares compounds with KCNQ1 inh | AID 624120 | calls only at 10 µM | actives 20% (n = 490);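 active = KCNQ1 current drop exceeding 3 SD of negative control wells, seen in both duplicate runs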;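 note: steady state current during a 2 s step from -80 to +40 mV; negative values mean current inhibition and positive values mean potentiation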
KCNQ2 inh: rat KCNQ2 inhibition in KCNQ1 inhibitor specificity screen. shares compounds with KCNQ1 inh. KCNQ2 cells, FluxOR thallium flux fluorescence. inhibition, % at 10 µM. actives 71% (n = 1,600). AID 651746;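 active = mean percent inhibition of the KCNQ2 thallium signal more than 5 SD above the buffer-only control wells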;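 note: KCNQ2 expressed in CHO cells; 0% = buffer control wells and 100% = XE-991 inhibitor control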
KCNQ1-KCNE1 inh: KCNQ1 inhibitor that also blocks human KCNQ1/KCNE1 channel; inhibition, % at 10 µM; actives 77% (n = 1,600); shares compounds with KCNQ1 inh; KCNQ1/KCNE1 cells, FluxOR thallium flux fluorescence; AID 652147;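 active = mean percent inhibition of duplicate wells above the buffer-only control mean plus 3 SD of those controls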;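 note: 0% = buffer only wells and 100% = XE-991 inhibitor control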
KCNK9 inh conf: confirmation of human KCNK9 potassium channel inhibitors | HEK293 KCNK9 cells, FluxOR thallium flux fluorescence | inhibition, % at 10 µM | shares compounds with KCNK9 inh | actives 43% (n = 4,900);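 active = thallium signal inhibited by more than 5 SD of the compound-free buffer control wells, on both duplicate plates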;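 note: 0% = assay buffer control wells without compound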
Kir2-1 spec: selectivity of KCNK9 modulators against mouse Kir2.1 | Kir2.1 cells, FluxOR thallium flux fluorescence | inhibition, % at 10 µM | shares compounds with KCNK9 inh | actives 4% (n = 4,900);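 active = thallium signal drop more than 5 SD beyond the mean of the no-compound control wells, seen in both duplicate plates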;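 note: signal is fluorescence rise after thallium addition divided by baseline fluorescence; plate controls were assay buffer only for no effect and full block by chlorpromazine control for full effect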
HEK293 Tl ctr: non-induced cell nonspecific activity of KCNK9 modulators. shares compounds with KCNK9 inh. non-induced KCNK9-HEK293, FluxOR thallium flux. inhibition, % at 10 µM. actives 40% (n = 4,900);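 active = thallium signal drop beyond 5 SD of the untreated control mean, on both duplicate plates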;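 note: plate controls were buffer only IC0 wells for no effect and SID17386958 at its maximal inhibitory level for full effect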
* marks the source's active call; other numbers are inactive results; i = inactive; . = not tested or not shown; + = active, no number. Most compounds without a hit are left out; they make up all but 3.8% or so of the library.

SMILES	KCNQ1 inh	KCNK9 inh	KCNK3 inh	KCNQ1 pot	hERG protect	Kir21 block	KCNQ1 inh valid	CHO Tl flux	KCNQ2 inh	KCNQ1-KCNE1 inh	KCNK9 inh conf	Kir2-1 spec	HEK293 Tl ctr	others
F[B-](F)(F)COc1ccccc1	.	.	i	.	.	.	.	.	.	.	.	.	.
C=CCn1c(SCc2c(C)noc2C)nc2sc3c(c2c1=O)CCCC3	7*	i	i	i	-10	0.44	80*	0.39	90%*	146%*	.	.	.
Cc1cccc(-c2noc(CN(C)S(=O)(=O)c3cc(Cl)ccc3Cl)n2)c1	8*	-8*	i	i	-7	-0.46	+	0.35*	i	i	.	.	.
Cc1ccc(N=Cc2nc(-c3ccc(C)cc3)oc2O)cc1	i	i	i	i	-17	0.92	.	.	.	.	.	.	.
COc1ccccc1CCNC(=O)c1cc(COc2cccc(C(F)(F)F)c2)on1	7*	i	i	i	-2	-0.01	100*	0.45	88%*	98%*	i	i	i	KCNQ1 APC inh=i
Cc1ccc(CSCc2ccc(C(=O)NCCC(C)C)o2)cc1	i	i	i	i	-6	0.18	.	.	.	.	i	i	i
COc1ccc(NC(=O)c2sc3ncnc(N4CCN(c5ccccn5)CC4)c3c2C)cc1Cl	8*	i	i	i	-19	-0.19	80*	0.4	97%*	108%*	.	.	.
O=[N+]([O-])c1ccc2nc(SCc3ccccc3Cl)sc2c1	15*	i	i	i	-20	0.07	106*	0.42	117%*	116%*	.	.	.	KCNQ1 APC inh=i
COc1cccc(C2CCCCN(C)C2=O)c1 (centres undefined)	i	i	i	i	-3	0.11	.	.	.	.	.	.	.
CCN1CCN(CCOCCOc2ccccc2)CC1	i	i	i	i	-4	1.1	.	.	.	.	.	.	.
CCOc1ccc(CN2CCN(CC(O)Cn3c4ccccc4c4ccccc43)CC2)cc1 (centres undefined)	i	i	i	i	-18	-1.2	.	.	.	.	.	.	.
CCC(=O)Nc1cc(OC)cc(OC)c1	i	i	i	i	-10	-1.7	.	.	.	.	.	.	.
Cc1c(C(=O)Nc2c(F)cccc2F)sc2ncnc(N3CCN(c4ccccc4)CC3)c12	7*	i	i	i	-15	0.13	64*	0.45	104%*	88%*	.	.	.
Fc1ccc(N=c2ssnc2Cl)c(F)c1	i	i	i	i	-13	0.17	.	.	.	.	i	i	i
CN(CC(=O)Nc1ccc(Cl)cc1)C1=NS(=O)(=O)c2ccccc21	.	.	i	.	.	.	.	.	.	.	.	.	.
